According to ChEMBL document CHEMBL1130160 (J Med Chem, 1997):
Activity calls are given as the source filed them. The calls are words filed in the database; no cut-off is given here.

Tests used:
Rattus norvegicus [1] = assay: Minimum effective dose at which significant increase in uterine eosinophil peroxidase (EPO) activity in rat was determined (in vivo); assay type: functional; conditions: read-out: MED
Rattus norvegicus [2] = assay: Minimum effective dose at which significant increase in uterine weight/body weight in rat was determined (in vivo); assay type: functional; conditions: read-out: MED
In short: (§1)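 In 75-day OVX Sprague–Dawley rats dosed orally for 4 days, beginning 2 weeks post-ovariectomy with 5–6 rats per group, whole uteri were weighed the morning after fasting. MED is the lowest dose giving a significant (p≤0.05) rise in uterine weight/body weight, expressed as % increase over OVX controls ±SE.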

Rattus norvegicus [3] = assay: Eosinophil peroxidase activity expressed as Vmax was determined in rat (in vivo) Eosinophil peroxidase activity expressed as Vmax was determined in rat (in vivo); assay type: functional; set-up: unit not given here
Rattus norvegicus [4] = assay: Percent protection of bone mineral density in the distal femur of OVX rat at a dose of 0.01 mg/kg/day; assay type: functional
In short: (§2)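 OVX Sprague–Dawley rats (6-month old, or 75-day old in one case) were dosed orally each day for 35 days, starting 4 days after ovariectomy. Digitized X-rays of the right distal femoral metaphysis gave BMD. % protection = (test − OVX)/(sham − OVX) × 100, reported ±SE.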

Estrogen receptor [5] = molecular target: T1, Estrogen receptor (Homo sapiens, UniProt Q92731+P03372); conditions: mcf7
Rattus norvegicus [6] = assay: Percent decrease in serum cholesterol relative to OVX control at 0.1 mg/kg in rats; assay type: functional
In short: (§3)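 OVX Sprague–Dawley rats (75 days old), 5–6 per group, dosed once daily by oral gavage for 4 consecutive days, starting 14 days after ovariectomy. Vehicle was 20% β-hydroxycyclodextrin at 1 mL/kg, or 1.5% carboxymethylcellulose in some cases. Rats were fasted after the last dose and bled by cardiac puncture next morning.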

Rattus norvegicus [7] = assay: Percent decrease in serum cholesterol relative to OVX control at 1.0 mg/kg in rats; assay type: functional; in short: as §3
Rattus norvegicus [8] = assay: Percent protection of bone mineral density in the distal femur of OVX rat at a dose of 0.1 mg/kg/day; assay type: functional; in short: as §2
Rattus norvegicus [9] = assay: Percent protection of bone mineral density in the distal femur of OVX rat at a dose of 1 mg/kg/day; assay type: functional; in short: as §2
Rattus norvegicus [10] = assay: Minimum effective dose at which significant increase in uterine weight/body weight in rat was determined (in vivo); expressed as % increase relative to ovariectomized (OVX) controls; assay type: functional; in short: as §1
Rattus norvegicus [11] = assay: Percent decrease in serum cholesterol relative to OVX control at 10 mg/kg in rat was determined (in vivo); assay type: functional; in short: as §3
Rattus norvegicus [12] = assay: Dose required to reduce serum cholesterol by 50% relative to OVX controls was determined (in vivo); assay type: functional; in short: as §3
Rattus norvegicus [13] = assay: Percent decrease in serum cholesterol relative to OVX control at 1 mg/kg in rat; assay type: functional; in short: as §3
Rattus norvegicus [14] = assay: Percent decrease in serum cholesterol relative to OVX control at 0.1 mg/kg in rat was determined (in vivo); assay type: functional; in short: as §3
Estrogen receptor [15] = molecular target: T1, Estrogen receptor; assay: In vitro relative binding affinity by competition with [3H]17-beta-estradiol for estrogen receptor in MCF-7 cell lysate; Not active at the doses tested; assay type: cell-based
In short: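 Human MCF-7 cell lysate (0.5–1.0 mg/mL total protein) incubated 18 h at 4 °C with 0.5 nM [3H]17β-estradiol and serial dilutions of test compound. Unbound radioligand removed with dextran/charcoal and centrifugation; bound label in the supernatant counted by scintillation. RBA = IC50(17β-estradiol)/IC50(test compound) × 100.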

MCF7 = assay: Inhibition of MCF-7 cell proliferation stimulated by 10e-[…] M 17-beta-estradiol; Not active at the doses tested; assay type: functional, cell-based, Homo sapiens
Rattus norvegicus [16] = assay: Percent decrease in serum cholesterol relative to OVX control at 10 mg/kg in rats; assay type: functional; in short: as §3
Rattus norvegicus [17] = assay: Percent protection of bone mineral density in the distal femur of OVX rat at a dose of 10 mg/kg/day; assay type: functional; in short: as §2
Rattus norvegicus [18] = assay: Eosinophil peroxidase activity expressed as Vmax was determined in rat (in vivo); assay type: functional

Row | SMILES | IC50 (Estrogen receptor [5]) [µM] | relative binding affinity (RBA) (Estrogen receptor [15]) | IC50 (MCF7) | minimal effective dose (Rattus norvegicus [1]) [mg/kg] | minimal effective dose (Rattus norvegicus [2]) [mg/kg] | Eosinophil peroxidase activity (Vmax) (Rattus norvegicus [3]) | Protection (Rattus norvegicus [4]) [%] | Decrease (Rattus norvegicus [6]) [%] | Decrease (Rattus norvegicus [7]) [%] | Protection (Rattus norvegicus [8]) [%] | Protection (Rattus norvegicus [9]) [%] | Increase (Rattus norvegicus [10]) [%] | Decrease (Rattus norvegicus [11]) [%] | ED50 (Rattus norvegicus [12]) [mg/kg] | Decrease (Rattus norvegicus [13]) [%] | Decrease (Rattus norvegicus [14]) [%] | Decrease (Rattus norvegicus [16]) [%] | Protection (Rattus norvegicus [17]) [%] | Increase (Rattus norvegicus [18]) [Vmax]
1 | O=C(c1ccc(OCCN2CCCCC2)cc1)c1c(-c2ccc(O)c3ccccc23)sc2cc(O)ccc12 | 0.002 | – | – | 0.1 | 0.1 | 29.4 | 35.9 | 31.6 | 54.7 | 42.3 | 82.5 | 59.6 | 59.9 | 1.2 | – | – | – | – | –
2 | O=C(c1ccc(OCCN2CCCCC2)cc1)c1c(-c2ccc(-c3ccccc3)cc2)sc2cc(O)ccc12 | 0.1 | – | – | 1 | 0.1 | 25.4 | – | – | – | – | – | 50.3 | 68.5 | 2.4 | 37 | 12.9 | – | – | –
3 | O=C(c1ccc(OCCN2CCCCC2)cc1)c1c(Cc2ccc(O)cc2)sc2cc(O)ccc12 | 0.005 | – | – | > 10 | 5 | – | – | -17.6 | 41.7 | – | – | 36.9 | – | 4 | – | – | 54 | – | –
4 | O=C(c1ccc(OCCN2CCCCC2)cc1)c1c(-c2ccc(O)c(F)c2)sc2cc(O)ccc12 | 0.0003 | – | – | > 10 | 0.1 | – | 34.5 | – | – | 34.1 | 68 | 34.3 | 55.3 | 0.4 | 59.2 | 45.9 | – | 69.8 | –
5 | Cl.O=C(c1ccc(OCCN2CCCCC2)cc1)c1c(-c2ccc(Cl)cc2)sc2ccccc12 | – | – | Not Active | – | – | – | – | – | – | – | – | – | – | – | – | – | – | – | –
6 | Cc1cc(-c2sc3cc(O)ccc3c2C(=O)c2ccc(OCCN3CCCCC3)cc2)cc(C)c1O | 0.1 | – | – | 1 | 1 | 40.8 | – | – | – | – | – | 33.8 | 69.1 | 1.8 | 40.2 | 23.1 | – | – | –
7 | COC(=O)c1ccc2c(C(=O)c3ccc(OCCN4CCCCC4)cc3)c(-c3ccc(O)cc3)sc2c1.Cl | – | – | – | > 10 | 0.1 | – | – | – | – | -10 | 17 | 37.5 | 61 | 2.8 | 42.8 | 13.8 | – | 43.9 | –
8 | O=C(c1ccc(OCCN2CCCCC2)cc1)c1c(-c2ccc(O)cc2)sc2cc(O)ccc12 [RALOXIFENE] | – | – | – | > 10 | 0.1 | – | 9.6 | – | – | 50 | 57.7 | 23.5 | 74 | 0.2 | 66.7 | 44.9 | – | 53.8 | –
9 | CSc1ccc(-c2sc3cc(O)ccc3c2C(=O)c2ccc(OCCN3CCCCC3)cc2)cc1 | – | – | – | 1 | 1 | 37.5 | – | – | – | – | – | 50.2 | 75.3 | 0.9 | 51.5 | 27.7 | – | – | –
10 | O=C(c1ccc(OCCN2CCCCC2)cc1)c1c2ccc(O)cc2sc1[C@H]1CC[C@H](O)CC1 | – | – | – | > 10 | 0.1 | – | – | 48.7 | 41.1 | 17 | 61.3 | 46.7 | 60.4 | 1 | – | – | – | 67.4 | –
11 | C[C@]12CC[C@@H]3c4ccc(O)cc4CC[C@H]3[C@@H]1CC[C@@H]2O [ESTRADIOL] | – | – | Not Active | – | – | – | – | – | – | – | – | – | – | – | – | – | – | – | –

More lines, main results first:

Row | IC50 (Estrogen receptor [5]) [µM] | relative binding affinity (RBA) (Estrogen receptor [15]) | IC50 (MCF7) | SMILES | minimal effective dose (Rattus norvegicus [1]) [mg/kg] | minimal effective dose (Rattus norvegicus [2]) [mg/kg] | Eosinophil peroxidase activity (Vmax) (Rattus norvegicus [3]) | Protection (Rattus norvegicus [4]) [%] | Decrease (Rattus norvegicus [6]) [%] | Decrease (Rattus norvegicus [7]) [%] | Protection (Rattus norvegicus [8]) [%] | Protection (Rattus norvegicus [9]) [%] | Increase (Rattus norvegicus [10]) [%] | Decrease (Rattus norvegicus [11]) [%] | ED50 (Rattus norvegicus [12]) [mg/kg] | Decrease (Rattus norvegicus [13]) [%] | Decrease (Rattus norvegicus [14]) [%] | Decrease (Rattus norvegicus [16]) [%] | Protection (Rattus norvegicus [17]) [%] | Increase (Rattus norvegicus [18]) [Vmax]
12 | – | inactive | Not Active | O=C(O)c1ccc2c(C(=O)c3ccc(OCCN4CCCCC4)cc3)c(-c3ccc(O)cc3)sc2c1 | > 10 | 1 | – | – | – | – | – | – | 40.8 | 53.3 | 9 | 12.5 | -16.4 | – | – | –
13 | 0.03 | – | – | CC(C)c1ccc(-c2sc3cc(O)ccc3c2C(=O)c2ccc(OCCN3CCCCC3)cc2)cc1 | 1 | 0.1 | – | – | – | – | – | – | 24.9 | 48.5 | 3.6 | 47.1 | -24.1 | – | – | 33.3
14 | 1 | – | – | O=C(c1ccc(OCCN2CCCCC2)cc1)c1c(-c2ccc(C(F)(F)F)cc2)sc2cc(O)ccc12 | 5 | 5 | – | – | – | – | – | – | – | – | 0.4 | – | – | 71.5 | – | –
15 | 0.005 | – | – | CCc1ccc(-c2sc3cc(O)ccc3c2C(=O)c2ccc(OCCN3CCCCC3)cc2)cc1 | 1 | 10 | – | – | – | – | – | – | 29.7 | 57.4 | 4.3 | 37.2 | 3.3 | – | – | 39.9
16 | 0.3 | inactive | – | Cc1ccc2c(C(=O)c3ccc(OCCN4CCCCC4)cc3)c(-c3ccc(O)cc3)sc2c1.Cl | > 10 | 1 | – | – | – | – | – | – | 23.9 | 21.6 | > 10 | 33.9 | 16.9 | – | – | –
17 | 0.0032 | – | – | O=C(c1ccc(OCCN2CCCCC2)cc1)c1c(-c2cccc(O)c2)sc2cc(O)ccc12 | > 10 | > 10 | – | – | – | – | -30.9 | 79.7 | – | – | 0.8 | – | – | – | 44.2 | –
18 | 0.1 | – | – | CCSCc1ccc(-c2sc3cc(O)ccc3c2C(=O)c2ccc(OCCN3CCCCC3)cc2)cc1 | 1 | 1 | 36.9 | – | – | – | – | – | 30.5 | 63 | 2.5 | 40.1 | 21.7 | – | – | –
